Experimental findings from ChEMBL document CHEMBL5678802, “Small-molecule p21-activated kinase inhibitor PF-3758309 is a potent inhibitor of oncogenic signaling and tumor growth” (Proc Natl Acad Sci U S A, 2010) are described below.

The subject of one assay is RKO. The assay can be described thus: Antiproliferative activity against human RKO cells assessed as inhibition of cell proliferation incubated for 3 days by CellTiter-Glo Luminescent Cell Viability Assay. It is filed as functional, cell-based. To be noted: 72 h. The essentials: (§1)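 Cells of each line were plated in 384-well plates on day 1 and exposed to compound from day 2 for 3 days. On day 5 all medium was aspirated. Viable cell number was read by CellTiter-Glo luminescence, which quantifies cellular ATP.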
In general terms: In ATP-based viability assays light output follows the ATP content of the culture.

For another assay, the system named is Caco-2. The assay can be described thus: Antiproliferative activity against human Caco-2 cells assessed as inhibition of cell proliferation incubated for 3 days by CellTiter-Glo Luminescent Cell Viability Assay. Type of assay: functional, cell-based. The note with it: Caco-2, 72 h. In a few lines:
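Cancer cell lines seeded in 384-well plates on day 1; compound added on day 2 and left for 3 days. On day 5 all medium was aspirated, and viable cells were quantified by CellTiter-Glo luminescence, which measures cellular ATP. Dose-dependent effects on proliferation were determined.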

In another assay the test system is NCI-H526. The assay can be described thus: Antiproliferative activity against human NCI-H526 cells assessed as inhibition of cell proliferation incubated for 3 days by CellTiter-Glo Luminescent Cell Viability Assay. Type of assay: functional, cell-based. The note with it: NCI-H526, 72 h. The essentials:
as §1

A short description of assay [1]: Antiproliferative activity against human PaTu 8902 cells assessed as inhibition of cell proliferation incubated for 3 days by CellTiter-Glo Luminescent Cell Viability Assay. It is filed as functional, cell-based. The note with it: PaTu 8902, 72 h. The essentials:
as §1

The test system of another assay is PANC-03-27. The assay can be described thus: Antiproliferative activity against human PANC-03-27 cells assessed as inhibition of cell proliferation incubated for 3 days by CellTiter-Glo Luminescent Cell Viability Assay. To be noted: PANC-03-27, 72 h. It is filed as functional, cell-based. The essentials: as §1
The target of assay [2] is Tyrosine-protein kinase Yes (Homo sapiens, UniProt P07947). The assay can be described thus: Inhibition of human YES1 assessed as inhibition constant in presence of ATP.
Chain of Tyrosine-protein kinase Yes (P07947 whole entry): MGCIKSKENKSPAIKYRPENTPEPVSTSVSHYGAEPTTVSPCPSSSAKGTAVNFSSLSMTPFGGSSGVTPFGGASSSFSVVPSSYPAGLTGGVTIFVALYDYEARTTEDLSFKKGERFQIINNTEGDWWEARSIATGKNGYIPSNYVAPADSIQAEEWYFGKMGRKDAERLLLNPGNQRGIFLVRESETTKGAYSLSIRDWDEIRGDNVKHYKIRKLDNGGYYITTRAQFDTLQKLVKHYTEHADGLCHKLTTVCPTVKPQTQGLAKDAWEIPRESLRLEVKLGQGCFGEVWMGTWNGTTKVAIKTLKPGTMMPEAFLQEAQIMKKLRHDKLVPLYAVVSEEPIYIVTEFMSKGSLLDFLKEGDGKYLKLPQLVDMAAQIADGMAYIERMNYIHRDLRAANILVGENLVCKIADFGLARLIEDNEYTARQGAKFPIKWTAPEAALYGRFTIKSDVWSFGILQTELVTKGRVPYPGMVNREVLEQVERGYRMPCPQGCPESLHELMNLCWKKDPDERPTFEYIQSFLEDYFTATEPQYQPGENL
The target of assay [3] is Protein kinase C beta type (Homo sapiens, UniProt P05771). The assay can be described thus: Inhibition of human PKCbeta1 assessed as inhibition constant in presence of ATP.
Chain of Protein kinase C beta type (P05771 whole entry): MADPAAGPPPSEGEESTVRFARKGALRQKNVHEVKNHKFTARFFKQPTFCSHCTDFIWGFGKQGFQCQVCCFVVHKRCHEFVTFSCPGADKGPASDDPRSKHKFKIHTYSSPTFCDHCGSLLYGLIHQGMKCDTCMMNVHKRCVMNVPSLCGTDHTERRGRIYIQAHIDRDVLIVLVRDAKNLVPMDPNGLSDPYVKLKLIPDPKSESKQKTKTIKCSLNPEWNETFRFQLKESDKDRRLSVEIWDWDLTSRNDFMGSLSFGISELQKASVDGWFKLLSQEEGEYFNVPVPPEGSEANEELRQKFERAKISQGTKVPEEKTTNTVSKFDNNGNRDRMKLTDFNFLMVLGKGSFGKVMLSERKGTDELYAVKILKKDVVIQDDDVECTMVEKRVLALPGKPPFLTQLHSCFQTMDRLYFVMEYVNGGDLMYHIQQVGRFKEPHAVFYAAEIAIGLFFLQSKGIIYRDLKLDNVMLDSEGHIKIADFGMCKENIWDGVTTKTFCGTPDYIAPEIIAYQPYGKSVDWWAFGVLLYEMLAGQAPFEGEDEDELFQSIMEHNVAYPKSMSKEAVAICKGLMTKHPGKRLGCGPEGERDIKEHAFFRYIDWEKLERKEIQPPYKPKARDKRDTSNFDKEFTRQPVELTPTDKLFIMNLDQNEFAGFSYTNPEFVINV
The target of assay [4] is AMP-activated protein kinase (AMPK) alpha-1/beta-1/gamma-1 (Homo sapiens, UniProt P54619+Q13131+Q9Y478). The assay can be described thus: Inhibition of human AMPK alpha1/beta1/gamma1 in presence of ATP by cellular assay. Type of assay: protein-complex assay.
Chain of AMP-activated protein kinase (AMPK) alpha-1/beta-1/gamma-1 (P54619 whole entry): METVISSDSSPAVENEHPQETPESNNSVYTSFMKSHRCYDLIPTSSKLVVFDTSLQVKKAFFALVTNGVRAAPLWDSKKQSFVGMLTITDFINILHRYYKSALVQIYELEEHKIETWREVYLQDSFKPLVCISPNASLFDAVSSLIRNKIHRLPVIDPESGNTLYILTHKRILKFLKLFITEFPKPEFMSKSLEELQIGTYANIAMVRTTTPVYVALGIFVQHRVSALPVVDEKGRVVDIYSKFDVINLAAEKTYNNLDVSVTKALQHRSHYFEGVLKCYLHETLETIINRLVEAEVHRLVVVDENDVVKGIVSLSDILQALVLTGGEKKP
Chain of AMP-activated protein kinase (AMPK) alpha-1/beta-1/gamma-1 (Q9Y478 whole entry): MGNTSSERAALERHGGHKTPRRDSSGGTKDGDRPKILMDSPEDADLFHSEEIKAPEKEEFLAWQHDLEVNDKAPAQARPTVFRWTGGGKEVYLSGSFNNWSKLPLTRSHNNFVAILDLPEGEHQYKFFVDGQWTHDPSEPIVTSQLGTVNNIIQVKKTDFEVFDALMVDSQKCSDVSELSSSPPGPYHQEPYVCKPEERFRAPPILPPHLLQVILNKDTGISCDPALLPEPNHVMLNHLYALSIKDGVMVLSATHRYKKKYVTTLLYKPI
Chain of AMP-activated protein kinase (AMPK) alpha-1/beta-1/gamma-1 (Q13131 whole entry): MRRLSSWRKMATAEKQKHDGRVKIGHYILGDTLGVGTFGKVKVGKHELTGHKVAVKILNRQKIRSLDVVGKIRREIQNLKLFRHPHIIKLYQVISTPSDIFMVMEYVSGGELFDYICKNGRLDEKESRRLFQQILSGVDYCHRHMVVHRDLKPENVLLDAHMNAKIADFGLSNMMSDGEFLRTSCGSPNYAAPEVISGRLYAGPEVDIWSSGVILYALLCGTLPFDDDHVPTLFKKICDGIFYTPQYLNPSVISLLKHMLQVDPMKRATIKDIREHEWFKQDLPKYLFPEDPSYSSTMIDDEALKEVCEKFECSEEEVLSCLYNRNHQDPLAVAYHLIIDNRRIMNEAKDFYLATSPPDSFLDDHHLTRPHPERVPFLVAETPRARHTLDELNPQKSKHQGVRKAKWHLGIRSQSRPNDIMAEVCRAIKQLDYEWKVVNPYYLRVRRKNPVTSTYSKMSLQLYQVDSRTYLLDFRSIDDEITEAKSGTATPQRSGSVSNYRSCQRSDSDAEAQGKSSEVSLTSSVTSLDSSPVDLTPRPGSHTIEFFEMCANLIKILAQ
The target in assay [5] is Serine/threonine-protein kinase Chk2 (Homo sapiens, UniProt O96017). The assay can be described thus: Inhibition of human CHK2 in presence of ATP by cellular assay.
Chain of Serine/threonine-protein kinase Chk2 (O96017 whole entry): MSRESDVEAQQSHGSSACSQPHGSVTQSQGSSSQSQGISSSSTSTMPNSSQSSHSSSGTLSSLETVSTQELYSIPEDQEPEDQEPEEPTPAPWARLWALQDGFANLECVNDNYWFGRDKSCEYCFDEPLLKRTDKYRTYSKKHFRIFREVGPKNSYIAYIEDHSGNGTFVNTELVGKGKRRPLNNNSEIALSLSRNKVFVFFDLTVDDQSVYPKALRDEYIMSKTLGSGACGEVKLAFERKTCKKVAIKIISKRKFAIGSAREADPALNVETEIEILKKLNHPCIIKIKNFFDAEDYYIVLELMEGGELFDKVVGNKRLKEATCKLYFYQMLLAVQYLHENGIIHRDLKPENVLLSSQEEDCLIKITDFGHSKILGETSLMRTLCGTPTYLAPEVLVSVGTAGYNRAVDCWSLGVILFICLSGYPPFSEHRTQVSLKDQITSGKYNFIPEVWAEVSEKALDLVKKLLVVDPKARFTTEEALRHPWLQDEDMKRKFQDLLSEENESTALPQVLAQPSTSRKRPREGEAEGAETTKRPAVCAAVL
Assay [6] addresses T1, cGMP-dependent protein kinase 1 (Homo sapiens, UniProt Q13976).
T1 sequence (Q13976 whole entry): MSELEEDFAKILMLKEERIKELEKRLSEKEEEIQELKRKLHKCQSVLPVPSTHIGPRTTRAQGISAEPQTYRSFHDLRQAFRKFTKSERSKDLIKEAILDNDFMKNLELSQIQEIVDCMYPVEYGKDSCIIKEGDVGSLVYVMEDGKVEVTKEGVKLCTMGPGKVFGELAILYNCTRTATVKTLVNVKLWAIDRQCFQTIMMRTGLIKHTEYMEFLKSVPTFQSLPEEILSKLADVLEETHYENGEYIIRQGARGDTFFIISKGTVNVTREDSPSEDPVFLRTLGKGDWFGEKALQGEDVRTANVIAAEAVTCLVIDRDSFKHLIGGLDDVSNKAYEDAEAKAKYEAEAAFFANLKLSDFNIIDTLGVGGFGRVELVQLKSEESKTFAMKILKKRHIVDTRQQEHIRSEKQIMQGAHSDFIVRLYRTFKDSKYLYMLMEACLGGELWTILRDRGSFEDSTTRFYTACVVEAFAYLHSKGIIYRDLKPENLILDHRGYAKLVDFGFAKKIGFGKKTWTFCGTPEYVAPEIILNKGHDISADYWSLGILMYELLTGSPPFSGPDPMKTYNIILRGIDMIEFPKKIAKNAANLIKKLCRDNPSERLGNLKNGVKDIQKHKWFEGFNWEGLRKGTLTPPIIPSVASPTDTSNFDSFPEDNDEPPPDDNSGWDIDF
The assay can be described thus: Inhibition of human PRKG1 in presence of ATP by cellular assay.

The subject of a further assay is GTL 16 cell line. The assay can be described thus: Antitumor activity against human GTL-16 cell line xenografted in nude mouse assessed as tumor growth inhibition at 20 mg/kg, po administered once daily for 9 to 18 days relative to control. Type of assay: functional. To be noted: time 9-18 day, read-out: TGI. In a few lines:
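Tumor cells were implanted s.c. into the right flank of female nu/nu nude mice aged 6–8 weeks. Animals were randomized into treatment groups once tumors were established (example: day 8 postimplant, about 170 mm3, animals >22 g). Compound in 0.5% methylcellulose was given by oral gavage. Tumors were measured with calipers two to three times per week.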
A general note: In xenograft studies the graft and the host belong to different species.

The subject of a further assay is HCT-116. The assay can be described thus: Antitumor activity against human HCT-116 cells xenografted in nude mouse assessed as reduction in Src phosphorylation at Y416 residue at 15 to 150 mg/kg/day administered via pump for 18 hrs by Reverse-Phase protein array analysis. It is filed as functional, organism-based. The note with it: dose 15-150 mg/kg/day.
Assay [7] concerns the target T2, Serine/threonine-protein kinase PAK 4 (Homo sapiens, UniProt O96013). To be noted: dose 50.0 µM.
For assay [8], the target named is T2, Serine/threonine-protein kinase PAK 4.

Activity calls are given as the source filed them. The rule behind the calls is not given here.

T2 sequence (O96013 whole entry, looked up): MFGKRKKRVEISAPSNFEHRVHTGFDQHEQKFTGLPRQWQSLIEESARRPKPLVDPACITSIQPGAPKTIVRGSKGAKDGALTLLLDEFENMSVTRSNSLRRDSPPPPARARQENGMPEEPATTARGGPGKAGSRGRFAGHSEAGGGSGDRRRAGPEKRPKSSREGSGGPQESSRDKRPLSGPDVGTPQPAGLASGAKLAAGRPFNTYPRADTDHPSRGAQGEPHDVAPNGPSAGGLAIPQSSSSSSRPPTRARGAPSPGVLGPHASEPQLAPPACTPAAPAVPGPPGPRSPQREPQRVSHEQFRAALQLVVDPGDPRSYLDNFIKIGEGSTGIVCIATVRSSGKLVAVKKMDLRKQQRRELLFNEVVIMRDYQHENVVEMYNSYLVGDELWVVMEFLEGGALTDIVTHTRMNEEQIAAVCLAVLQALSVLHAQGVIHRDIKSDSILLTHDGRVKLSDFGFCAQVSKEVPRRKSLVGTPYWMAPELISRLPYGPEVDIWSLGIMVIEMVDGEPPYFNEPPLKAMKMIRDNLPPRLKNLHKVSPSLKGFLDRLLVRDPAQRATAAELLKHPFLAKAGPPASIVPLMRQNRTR

For `Cc1nc(Nc2n[nH]c3c2CN(C(=O)N[C@H](CN(C)C)c2ccccc2)C3(C)C)c2sccc2n1` [PF-03758309], the IC50 (commonly the point on the concentration scale where inhibition reaches its midpoint) in the assay on RKO is 1.8 nM; in the assay on Caco-2, 10000 nM; with NCI-H526 it was 1.4 nM; in assay [1], 27 nM; with PANC-03-27, 32 nM; in assay [4] it was 40 nM. Besides, the values for the IC50 in assay [5] and in assay [6] were 302 nM and 3370 nM, respectively. Further, the Ki – broadly, a measure of affinity in units of concentration, obtained from inhibition or displacement – in assay [2] turned out to be 43 nM; in [3], 185 nM. In addition, the inhibition in vivo at 20 mg/kg with GTL 16 cell line was determined as 28%. For the same compound, the outcome with HCT-116 was Active. The TdeltaS in [7] turned out to be 6.7 kcal/mol. The T1/2 in assay [8] was 1.13 min.
